{"source": "ChEMBL document CHEMBL1131263", "about": "“Substituted tetrahydropyrrolo[2,1-b]oxazol-5(6H)-ones and tetrahydropyrrolo[2,1-b]thiazol-5(6H)-ones as hypoglycemic agents” (1998)"}
{"assay": "lowest concentration at which glucose utilized was greater than or equal to 140% of control value tested in a glucose utilization L6 myocyte in vitro assay", "format": "functional, Rattus norvegicus", "in_short": "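Differentiated rat L6 myotubes (day 11 or 13 after plating) exposed 20 h to compound in serum-free DMEM with 15 mM glucose and 1% final DMSO. Tested in quadruplicate at 3, 10, 30, 100, 300 µM. Glucose left in the medium read by glucose oxidase. Value is the lowest concentration giving at least 40% more utilization than control.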", "units": {"Lowest effective concentration for glucose utilization ≥140% of control": "µM"}}
{"smiles": "CC(=O)N(C[C@@H]1CN2C(=O)CC[C@]2(c2ccc(Cl)cc2)O1)c1ccc(Cl)cc1", "Lowest effective concentration for glucose utilization ≥140% of control": ">300"}
{"smiles": "OCc1cc(-c2ccc(Cl)c(Cl)c2)no1", "Lowest effective concentration for glucose utilization ≥140% of control": 30}
{"smiles": "CC(C)(C)[C@]12CCC(=O)N1C[C@@H](COc1ccc(Cl)cc1)O2", "Lowest effective concentration for glucose utilization ≥140% of control": ">300"}
{"smiles": "CC(C)(C)[C@]12CCC(=O)N1C[C@H](COc1ccc(Cl)cc1)O2", "Lowest effective concentration for glucose utilization ≥140% of control": ">300"}
{"smiles": "CC(=O)N1CCS[C@@H]1c1ccc(Cl)cc1", "Lowest effective concentration for glucose utilization ≥140% of control": ">300"}
{"smiles": "CC(=O)N1C[C@H](COc2ccc(Cl)cc2)O[C@@H]1c1ccc(Cl)c(Cl)c1", "Lowest effective concentration for glucose utilization ≥140% of control": 30}
{"smiles": "O=C1CC[C@]2(c3ccc(Cl)cc3)O[C@H](CO)CN12", "Lowest effective concentration for glucose utilization ≥140% of control": ">300"}
{"smiles": "O=C1CCC[C@]2(c3ccccc3)O[C@@H](COc3ccc(Cl)cc3)CN12", "Lowest effective concentration for glucose utilization ≥140% of control": ">300"}
{"smiles": "COCc1cc(-c2ccc(Cl)cc2)no1", "Lowest effective concentration for glucose utilization ≥140% of control": 100}
{"smiles": "CC(C)(C)c1cc(CO)on1", "Lowest effective concentration for glucose utilization ≥140% of control": ">300"}
{"smiles": "O=C1CC[C@]2(c3c[nH]c4ccccc34)O[C@H](COc3ccc(Cl)cc3)CN12", "Lowest effective concentration for glucose utilization ≥140% of control": ">300"}
{"smiles": "CC1(C)C[C@]2(c3ccc(Cl)cc3)O[C@@H](COc3ccc(Cl)cc3)CN2C1=O", "Lowest effective concentration for glucose utilization ≥140% of control": 100}
{"smiles": "OCc1cc(-c2ccccc2)no1", "Lowest effective concentration for glucose utilization ≥140% of control": ">300"}
{"smiles": "COC(=O)COC[C@@H]1CN2C(=O)CC[C@]2(c2ccc(Cl)cc2)O1", "Lowest effective concentration for glucose utilization ≥140% of control": ">300"}
{"smiles": "CC(C)C(=O)N1C[C@@H](COc2ccc(Cl)cc2)O[C@@H]1c1ccc(Cl)c(Cl)c1", "Lowest effective concentration for glucose utilization ≥140% of control": 30}
{"smiles": "C=CCOC[C@@H]1CN2C(=O)CC[C@]2(c2ccc(Cl)cc2)O1", "Lowest effective concentration for glucose utilization ≥140% of control": ">300"}
{"smiles": "O=C1CC[C@]2(c3ccc(Cl)c(Cl)c3)O[C@H](CSc3ccc(Cl)cc3)CN12", "Lowest effective concentration for glucose utilization ≥140% of control": 100}
{"smiles": "O=C1CC[C@]2(c3ccc(Cl)c(Cl)c3)O[C@@H](COc3ccc(Cl)cc3)CN12", "Lowest effective concentration for glucose utilization ≥140% of control": 30}
{"smiles": "O=C1CC[C@]2(c3ccc(Cl)c(C(F)(F)F)c3)O[C@@H](COc3ccc(Cl)cc3)CN12", "Lowest effective concentration for glucose utilization ≥140% of control": 300}
{"smiles": "O=C1CC[C@]2(c3ccncc3)O[C@@H](COc3ccc(Cl)cc3)CN12", "Lowest effective concentration for glucose utilization ≥140% of control": 100}
{"smiles": "CC(=O)N1C[C@@H](COc2ccc(Cl)cc2)O[C@@H]1c1ccc(Cl)cc1", "Lowest effective concentration for glucose utilization ≥140% of control": 100}
{"smiles": "CC(=O)N1C[C@@H](COc2ccc(Cl)cc2)O[C@@H]1c1ccc(Cl)c(C(F)(F)F)c1", "Lowest effective concentration for glucose utilization ≥140% of control": 30}
{"smiles": "O=C1CCC[C@]2(c3ccc(Cl)cc3)SCCN12", "Lowest effective concentration for glucose utilization ≥140% of control": ">300"}
{"smiles": "O=C(c1ccccc1)N1C[C@H](COc2ccc(Cl)cc2)O[C@@H]1c1ccc(Cl)c(Cl)c1", "Lowest effective concentration for glucose utilization ≥140% of control": 300}
{"smiles": "O=C1CC[C@]2(c3cccc4ccccc34)O[C@H](COc3ccc(Cl)cc3)CN12", "Lowest effective concentration for glucose utilization ≥140% of control": ">300"}
{"smiles": "OCc1cc(-c2ccc(Cl)cc2Cl)no1", "Lowest effective concentration for glucose utilization ≥140% of control": 300}
{"smiles": "O=C1CC[C@]2(c3ccc(-c4ccccc4)cc3)O[C@@H](COc3ccc(Cl)cc3)CN12", "Lowest effective concentration for glucose utilization ≥140% of control": ">300"}
{"smiles": "O=C(Nc1ccccc1)N1C[C@H](COc2ccc(Cl)cc2)O[C@@H]1c1ccc(Cl)c(Cl)c1", "Lowest effective concentration for glucose utilization ≥140% of control": 30}
{"smiles": "COc1ccc([C@H]2O[C@@H](COc3ccc(Cl)cc3)CN2C(C)=O)cc1", "Lowest effective concentration for glucose utilization ≥140% of control": ">300"}
{"smiles": "O=C1CC[C@]2(c3ccc(Cl)cc3)O[C@H](COCCO)CN12", "Lowest effective concentration for glucose utilization ≥140% of control": ">300"}
{"smiles": "O=C1CC[C@]2(c3ccccc3)OC[C@@H](O)CN12", "Lowest effective concentration for glucose utilization ≥140% of control": ">300"}
{"smiles": "CC1(C)C[C@]2(c3ccc(Oc4ccccc4)cc3)O[C@H](COc3ccc(Cl)cc3)CN2C1=O", "Lowest effective concentration for glucose utilization ≥140% of control": 30}
{"smiles": "O=C1CC[C@]2(c3ccncc3)O[C@H](COc3ccc(Cl)cc3)CN12", "Lowest effective concentration for glucose utilization ≥140% of control": 30}
{"smiles": "C/N=C(\\S)N1CCS[C@@H]1c1ccc(Cl)cc1", "Lowest effective concentration for glucose utilization ≥140% of control": 300}
{"smiles": "CS(=O)(=O)N1C[C@@H](COc2ccc(Cl)cc2)O[C@@H]1c1ccc(Cl)c(Cl)c1", "Lowest effective concentration for glucose utilization ≥140% of control": 30}
{"smiles": "Clc1ccc(OCc2cc(-c3ccc(Cl)cc3)no2)cc1", "Lowest effective concentration for glucose utilization ≥140% of control": ">300"}
{"smiles": "COC(=O)c1cc(CO)on1", "Lowest effective concentration for glucose utilization ≥140% of control": ">300"}
{"smiles": "Cc1cc(CO)on1", "Lowest effective concentration for glucose utilization ≥140% of control": ">300"}
{"smiles": "O=C1CCC[C@]2(c3ccc(Oc4ccccc4)cc3)O[C@H](COc3ccc(Cl)cc3)CN12", "Lowest effective concentration for glucose utilization ≥140% of control": 100}
{"smiles": "CNC(=O)N1CCS[C@@H]1c1ccc(Cl)cc1", "Lowest effective concentration for glucose utilization ≥140% of control": 300}
{"smiles": "O=C1CC[C@]2(c3ccc(Cl)cc3)O[C@H](CNc3ccc(Cl)cc3)CN12", "Lowest effective concentration for glucose utilization ≥140% of control": ">300"}
{"smiles": "O=C1CC[C@]2(c3ccc(F)cc3)O[C@@H](COc3ccc(Cl)cc3)CN12", "Lowest effective concentration for glucose utilization ≥140% of control": ">300"}
{"smiles": "O=C1CC[C@]2(c3ccc(Cl)cc3)O[C@@H](CCc3ccccc3)CN12", "Lowest effective concentration for glucose utilization ≥140% of control": ">300"}
{"smiles": "O=C1CC[C@]2(c3ccc(Cl)cc3)O[C@@H](CO)CN12", "Lowest effective concentration for glucose utilization ≥140% of control": ">300"}
{"smiles": "OCCc1cc(-c2ccc(Cl)cc2)no1", "Lowest effective concentration for glucose utilization ≥140% of control": 100}
{"smiles": "O=C1CC[C@]2(c3ccc(Cl)c(Cl)c3)O[C@H](COc3ccc(Cl)cc3)CN12", "Lowest effective concentration for glucose utilization ≥140% of control": 10}
{"smiles": "COc1ccc([C@]23CCC(=O)N2C[C@H](COc2ccc(Cl)cc2)O3)cc1", "Lowest effective concentration for glucose utilization ≥140% of control": ">300"}
{"smiles": "O=C(O)c1cc(CO)on1", "Lowest effective concentration for glucose utilization ≥140% of control": ">300"}
{"smiles": "O=C(Nc1ccccc1)N1C[C@@H](COc2ccc(Cl)cc2)O[C@@H]1c1ccc(Cl)c(Cl)c1", "Lowest effective concentration for glucose utilization ≥140% of control": 30}
{"smiles": "O=C1CC[C@]2(c3ccc(Cl)c(C(F)(F)F)c3)O[C@H](COc3ccc(Cl)cc3)CN12", "Lowest effective concentration for glucose utilization ≥140% of control": 10}
{"smiles": "O=C1CC[C@]2(c3ccccc3)OC[C@H](O)CN12", "Lowest effective concentration for glucose utilization ≥140% of control": ">300"}
{"smiles": "CC(C)(C)OC[C@@H]1CN2C(=O)CC[C@]2(c2ccc(Cl)cc2)O1", "Lowest effective concentration for glucose utilization ≥140% of control": 300}
{"smiles": "C/N=C(\\S)N1CCO[C@@H]1c1ccc(Cl)cc1", "Lowest effective concentration for glucose utilization ≥140% of control": ">300"}
{"smiles": "OCc1cc(Cc2ccccc2)no1", "Lowest effective concentration for glucose utilization ≥140% of control": ">300"}
{"smiles": "CNC(=O)N1CCO[C@@H]1c1ccc(Cl)cc1", "Lowest effective concentration for glucose utilization ≥140% of control": ">300"}
{"smiles": "CC1(C)C[C@]2(c3ccc(Cl)cc3)O[C@H](COc3ccc(Cl)cc3)CN2C1=O", "Lowest effective concentration for glucose utilization ≥140% of control": 30}
{"smiles": "COc1ccc([C@H]2O[C@H](COc3ccc(Cl)cc3)CN2C(C)=O)cc1", "Lowest effective concentration for glucose utilization ≥140% of control": ">300"}
{"smiles": "O=C1CC[C@]2(c3ccc4oc5ccccc5c4c3)O[C@@H](COc3ccc(Cl)cc3)CN12", "Lowest effective concentration for glucose utilization ≥140% of control": ">300"}
{"smiles": "CS(=O)(=O)N1CCS[C@@H]1c1ccc(Cl)cc1", "Lowest effective concentration for glucose utilization ≥140% of control": 300}
{"smiles": "CC1(C)C[C@]2(c3ccc(Oc4ccccc4)cc3)OCCN2C1=O", "Lowest effective concentration for glucose utilization ≥140% of control": 10}
{"smiles": "O=C1CC[C@]2(C3CCCCC3)O[C@@H](COc3ccc(Cl)cc3)CN12", "Lowest effective concentration for glucose utilization ≥140% of control": ">300"}
{"smiles": "CC(=O)c1cc(CO)on1", "Lowest effective concentration for glucose utilization ≥140% of control": ">300"}
{"smiles": "CC(C)(O)c1cc(-c2ccc(Cl)cc2)no1", "Lowest effective concentration for glucose utilization ≥140% of control": 100}
{"smiles": "O=C1CC[C@]2(c3ccc(Cl)cc3)O[C@H](COc3ccc(Cl)cc3)CCN12", "Lowest effective concentration for glucose utilization ≥140% of control": ">300"}
{"smiles": "COC(=O)N1C[C@@H](COc2ccc(Cl)cc2)O[C@@H]1c1ccc(Cl)c(Cl)c1", "Lowest effective concentration for glucose utilization ≥140% of control": 300}
{"smiles": "O=C1CC[C@]2(C3CCCCC3)O[C@H](COc3ccc(Cl)cc3)CN12", "Lowest effective concentration for glucose utilization ≥140% of control": 100}
{"smiles": "O=C1CC[C@]2(c3ccc(Cl)c(Cl)c3)O[C@@H](CSc3ccc(Cl)cc3)CN12", "Lowest effective concentration for glucose utilization ≥140% of control": 100}
{"smiles": "O=C1CC[C@]2(c3ccc(Cl)cc3)O[C@@H](CNc3ccc(Cl)cc3)CN12", "Lowest effective concentration for glucose utilization ≥140% of control": ">300"}
{"smiles": "O=C(c1ccccc1)N1C[C@@H](COc2ccc(Cl)cc2)O[C@@H]1c1ccc(Cl)c(Cl)c1", "Lowest effective concentration for glucose utilization ≥140% of control": ">300"}
{"smiles": "CC(=O)N1C[C@H](COc2ccc(Cl)cc2)O[C@@H]1c1ccc(Cl)c(C(F)(F)F)c1", "Lowest effective concentration for glucose utilization ≥140% of control": 30}
{"smiles": "CS(=O)(=O)N1C[C@H](COc2ccc(Cl)cc2)O[C@@H]1c1ccc(Cl)c(Cl)c1", "Lowest effective concentration for glucose utilization ≥140% of control": 30}
{"smiles": "CC(=O)N1C[C@@H](COc2ccc(Cl)cc2)S[C@@H]1c1ccc(Cl)cc1", "Lowest effective concentration for glucose utilization ≥140% of control": 300}
{"smiles": "C[C@]12CCC(=O)N1C[C@@H](COc1ccc(Cl)cc1)O2", "Lowest effective concentration for glucose utilization ≥140% of control": ">300"}
{"smiles": "CC(=O)N1C[C@H](COc2ccc(Cl)cc2)S[C@@H]1c1ccc(Cl)cc1", "Lowest effective concentration for glucose utilization ≥140% of control": 30}
{"smiles": "O=C1CC[C@]2(c3ccc(Cl)cc3)O[C@H](CCc3ccccc3)CN12", "Lowest effective concentration for glucose utilization ≥140% of control": ">300"}
{"smiles": "O=C1CC[C@]2(c3cccnc3)O[C@@H](COc3ccc(Cl)cc3)CN12", "Lowest effective concentration for glucose utilization ≥140% of control": 300}
{"smiles": "O=C1CC[C@]2(c3ccc(Cl)c(Cl)c3)OC(COc3ccc(Cl)cc3)CN12", "note": "(single isomer, unassigned)", "Lowest effective concentration for glucose utilization ≥140% of control": ">300"}
{"smiles": "CN(C)C(=N)NC(=N)N.Cl", "note": "[METFORMIN HYDROCHLORIDE]", "Lowest effective concentration for glucose utilization ≥140% of control": 1000}
{"smiles": "Cc1c(C)c2c(c(C)c1O)CCC(C)(COc1ccc(CC3SC(=O)NC3=O)cc1)O2", "note": "(centres undefined) [TROGLITAZONE]", "Lowest effective concentration for glucose utilization ≥140% of control": 30}
